In general, IC50 refers to the point on the concentration scale where inhibition reaches its midpoint.

This note sets out measurements from ChEMBL document CHEMBL3407395, “Synthesis, characterization, and optimization for in vivo delivery of a nonselective isopeptidase inhibitor as new antineoplastic agent” (J Med Chem, 2015).

The source made the active and inactive calls. The rule behind the calls is not given here.

Assay [1] can be described thus: Cytotoxicity against human U87MG cells after 48 hrs by resazurin assay. It is filed as functional, cell-based, U-87MG ATCC. The note with it: U-87 MG. The method, boiled down:
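U87MG glioblastoma cells treated with compounds; viability read by resazurin 48 h after treatment. IC50 from triplicate experiments, reported as mean and s.d.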
On the technique in general: Resazurin is reduced to fluorescent resorufin, in cell work by metabolically active cells.

For assay [2], the system named is T98G. The assay can be described thus: Induction of necrosis in human T98G cells at 0.6 to 10 uM after 24 hrs by trypan blue assay. It is filed as functional, cell-based. The method, boiled down: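 T98G cells exposed 24 h to the listed concentrations. Cell death was scored as percent of trypan blue-positive cells.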
Assay [3] deals with T98G. Description: Induction of apoptosis in human T98G cells assessed as caspase activation at 0.6 to 10 uM after 24 hrs by rhodamine-based fluorescence assay. Type of assay: functional, cell-based. In outline: (§1)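 U87MG or T98G cells exposed 24 h to the listed concentrations. Caspase activity was read as relative fluorescence units from the rhodamine 110 bis-(N-Z-L-aspartyl-L-glutamyl-L-valyl-aspartic acid amide) fluorogenic substrate.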

The next assay relates to U-87 MG. Description: Induction of apoptosis in human U87MG cells assessed as caspase activation at 0.6 to 10 uM after 24 hrs by rhodamine-based fluorescence assay. Type of assay: functional, cell-based. To be noted: U-87MG ATCC. The method, boiled down:
as §1

Assay [4] addresses T1, Ubiquitin carboxyl-terminal hydrolase isozyme L5 (Homo sapiens, UniProt Q9Y5K5).
T1 sequence (Q9Y5K5 whole entry): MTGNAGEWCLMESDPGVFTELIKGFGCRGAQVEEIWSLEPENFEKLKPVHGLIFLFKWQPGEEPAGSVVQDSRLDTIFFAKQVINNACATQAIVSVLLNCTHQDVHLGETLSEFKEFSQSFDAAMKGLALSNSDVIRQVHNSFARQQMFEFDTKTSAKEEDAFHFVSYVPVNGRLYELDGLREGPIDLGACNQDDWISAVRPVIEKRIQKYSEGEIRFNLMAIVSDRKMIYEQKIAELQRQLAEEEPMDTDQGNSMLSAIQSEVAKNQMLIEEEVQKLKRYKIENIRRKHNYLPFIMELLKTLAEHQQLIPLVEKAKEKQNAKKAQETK
Description: Inhibition of GST-tagged UCHL5 (unknown origin) using Ub-AMC as substrate preincubated for 30 mins before substrate addition measured after 60 mins by fluorescence assay. In outline: (§2)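 Purified isopeptidase activity was measured with ubiquitin-AMC as fluorogenic substrate; IC50 was derived from inhibition.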

Assay [5] addresses T2, Ubiquitin carboxyl-terminal hydrolase 2 (Homo sapiens) (UniProt O75604).
T2 sequence (whole entry): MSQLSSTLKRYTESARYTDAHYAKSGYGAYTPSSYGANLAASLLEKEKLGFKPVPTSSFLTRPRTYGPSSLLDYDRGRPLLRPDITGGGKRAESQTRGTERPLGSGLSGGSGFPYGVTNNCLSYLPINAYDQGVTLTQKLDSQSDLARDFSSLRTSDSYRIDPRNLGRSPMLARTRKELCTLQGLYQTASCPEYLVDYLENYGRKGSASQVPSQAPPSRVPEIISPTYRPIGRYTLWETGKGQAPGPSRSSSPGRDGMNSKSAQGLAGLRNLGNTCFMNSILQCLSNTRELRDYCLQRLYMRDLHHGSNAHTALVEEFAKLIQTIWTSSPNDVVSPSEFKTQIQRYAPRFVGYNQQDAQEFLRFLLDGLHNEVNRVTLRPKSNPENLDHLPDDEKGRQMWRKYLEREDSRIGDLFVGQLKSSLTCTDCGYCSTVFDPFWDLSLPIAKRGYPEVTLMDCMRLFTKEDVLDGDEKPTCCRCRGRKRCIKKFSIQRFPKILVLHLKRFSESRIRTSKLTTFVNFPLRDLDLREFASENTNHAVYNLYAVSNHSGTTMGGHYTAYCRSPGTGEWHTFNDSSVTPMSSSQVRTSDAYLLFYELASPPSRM
The assay can be described thus: Inhibition of USP2 catalytic domain (unknown origin) expressed in bacteria using Ub-AMC as substrate preincubated for 30 mins before substrate addition measured after 60 mins by fluorescence assay. In outline:
as §2

In assay [6] the target is T3, Ubl carboxyl-terminal hydrolase 18 (Homo sapiens, UniProt Q9UMW8).
T3 sequence (Q9UMW8 whole entry): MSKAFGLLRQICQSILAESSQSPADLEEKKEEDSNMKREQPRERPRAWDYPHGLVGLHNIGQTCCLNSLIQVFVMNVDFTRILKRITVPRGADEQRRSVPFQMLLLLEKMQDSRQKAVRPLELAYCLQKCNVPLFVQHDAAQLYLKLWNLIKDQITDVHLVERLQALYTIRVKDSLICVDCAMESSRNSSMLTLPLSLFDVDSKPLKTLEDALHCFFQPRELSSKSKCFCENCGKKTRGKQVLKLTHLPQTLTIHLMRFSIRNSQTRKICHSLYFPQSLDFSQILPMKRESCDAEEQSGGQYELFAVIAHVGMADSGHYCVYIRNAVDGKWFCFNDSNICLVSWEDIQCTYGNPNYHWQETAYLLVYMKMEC
Description: Inhibition of recombinant human USP18 (16 to 372 aa) expressed in Sf9 cells using ISG15-AMC as substrate preincubated for 30 mins before substrate addition measured after 60 mins by fluorescence assay.

Assay [7] relates to A-375. The assay can be described thus: Cytotoxicity against human A375 cells after 48 hrs by resazurin assay. It is filed as functional, cell-based. To be noted: A-375, 48 h.
Assay [8] concerns HT-29. The assay can be described thus: Cytotoxicity against human HT-29 cells after 48 hrs by resazurin assay. It is filed as functional, cell-based. To be noted: HT-29, 48 h.
The nature of assay [9]: Cytotoxicity against human Hep3B cells after 48 hrs by resazurin assay. It is filed as functional, cell-based, Hep 3B2.
Assay [10] can be described thus: Cytotoxicity against human MIAPaCa2 cells after 48 hrs by resazurin assay. It is filed as functional, cell-based. The note with it: MIA PaCa-2, 48 h.
Assay [11] concerns A549. The assay can be described thus: Induction of cell death in human A549 cells assessed as accumulation of poly-ubiquitinated proteins at 2.5 to 10 uM after 24 hrs by immunoblot assay. It is filed as functional, cell-based. The method, boiled down: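 A549 cells dosed at three levels (2.5, 5, 10 µM or 1, 2.5, 5 µM depending on inhibitor); lysates made after 24 h. Immunoblots probed poly-ubiquitin, p53 and Noxa, quantified by densitometry; mean of two experiments.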
(In general: Immunoblotting shows a protein as a band on a membrane.)

In assay [12] the test system is A549. Description: Induction of cell death in human A549 cells at 2.5 to 10 uM after 48 hrs by trypan blue assay. Type of assay: functional, cell-based. In outline: (§3)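 A549 or A375 cells treated 48 h with 2.5–10 µM. Cell death was scored by trypan blue exclusion as a function of concentration.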
Assay [13] concerns A-375. Description: Induction of cell death in human A375 cells at 2.5 to 10 uM after 48 hrs by trypan blue assay. Type of assay: functional, cell-based. The method, boiled down: as §3
In assay [14] the test system is A549. The assay can be described thus: Induction of cell death in human A549 cells assessed as accumulation of poly-ubiquitinated proteins at 10 uM after 48 hrs by immunoblot assay. Type of assay: functional, cell-based. In outline: (§4)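 A549 cells grown in normal or A375-conditioned medium, treated with 10 µM. Immunoblots probed poly-ubiquitin accumulation, p53 stabilization and Noxa induction.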

Assay [15] has as its system A549. The assay can be described thus: Induction of cell death in human A549 cells assessed as accumulation of p53 at 10 uM after 48 hrs by immunoblot assay. It is filed as functional, cell-based. The method, boiled down:
as §4

The test system of assay [16] is A549. Description: Induction of cell death in human A549 cells assessed as accumulation of Noxa at 10 uM after 48 hrs by immunoblot assay. Type of assay: functional, cell-based. In outline: as §4
Assay [17] deals with HT-29. The assay can be described thus: Induction of cell death in human HT-29 cells at 2.5 to 10 uM after 48 hrs by trypan blue assay. Type of assay: functional, cell-based.
The test system of assay [18] is A-375. Description: Induction of cell death in human A375 cells assessed as stabilization of p53 at 10 uM after 24 hrs by immunoblot assay. It is filed as functional, cell-based.
Assay [19] concerns A-375. The assay can be described thus: Induction of cell death in human A375 cells assessed as Noxa induction at 10 uM after 24 hrs by immunoblot assay. It is filed as functional, cell-based.

Consider `O=C1/C(=C/c2ccc([N+](=O)[O-])cc2)CC(O)C/C1=C\c1ccc([N+](=O)[O-])cc1` (stereo not given), for which the IC50 in [1] worked out at 4.62 µM; in assay [4], 43 µM; in assay [6] it was 21.2 µM; in the assay with A-375 [7], 6.1 µM; in the assay on HT-29 [8] it was 7.6 µM; in assay [9] it was 8.5 µM. Besides, the IC50 in [10] turned out to be 35.2 µM. The result in the assay on T98G [2], with T98G [3], with U-87 MG, in the assay with A549 [11], in the assay on A549 [12] and in the assay with A-375 [13] was Active. Further, the outcome with A549 [14], in the assay on A549 [15], in the assay with A549 [16], in the assay on HT-29 [17], in the assay with A-375 [18] and in the assay on A-375 [19] was Active. Further, the inhibition result in assay [5] is “inactive”.
